Experimental data: ChEMBL document CHEMBL4513216, “Probing the Open Global Health Chemical Diversity Library for Multistage-Active Starting Points for Next-Generation Antimalarials” (ACS Infect Dis, 2020)

Assay: Toxicity liver stage against HepG2, at 10uM
Assay type: cell-based
Design: test concentration 10 uM, cell line HepG2-A16-CD81EGFP
Details: human, HepG2-A16-CD81EGFP cells; read-out: INHIBITION
Summary of the method: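 Uninfected HepG2-A16-CD81EGFP cells, 3 × 10^3 per well, 1536-well, plated on prespotted compound at 10 μM final, parasite-free screening media added to match infected plates; puromycin 10 μM positive, DMSO 0.5% negative; run in parallel with 48 h PbLuc assay at 37 °C, 5% CO2; viability by CellTiter-Glo luminescence, normalized to controls.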

Structure (SMILES) | cytotoxicity at 10 µM
O=C(c1ccc(C2CCCN2)s1)N1CCN2CCC1CC2 (configuration not stated) | -8.52%
CNc1nc(C(=O)N2CCC3(CCCN(C)C3=O)C2)cs1 (configuration not stated) | -8.57%
Cc1ccc(CC(=O)N2CCc3nnc(N(C)C)cc3C2)cn1 | -8.16%
O=C(COc1ccccc1Br)N1CCOc2ccncc21 | 5.13%
COc1ccccc1NC(=O)c1ccc(C)n1C | 1.42%
Nc1nnc(SCC(=O)NCC(O)c2ccccc2)s1 (configuration not stated) | 12%
CC(=O)c1c[nH]c(C(=O)N2CCN(C(C(N)=O)c3ccccc3)CC2)c1 (configuration not stated) | 8.61%
COc1cccc([C@@H]2CCN(Cc3c[nH]c(C)n3)C[C@H]2O)c1 | -2.89%
O=C(c1ccc(Cl)o1)N1CCCC(c2cc(C(F)(F)F)[nH]n2)C1 (configuration not stated) | 2.14%
Cc1ccc(Cl)c(CN2CCC(c3nccn3C(C)C)CC2)c1F | 4.8%
Cc1ccc(NC(=O)CC2NC(N3CCc4ccccc43)=NC2=O)cc1 (configuration not stated) | 0.417%
CN(C)CC1CCN(Cc2nccn2CC(F)(F)F)CC1 | 4.99%
CC(=O)N1CCN(c2cc(-n3cnc(C)c3C)nc(C)n2)CC1 | 0.727%
COCc1nccc(C2CCCN(Cc3ccc(C#N)cc3)C2)n1 (configuration not stated) | 6.45%
CCOCCCNC(=O)Nc1ccc(F)c(C(N)=O)c1 | -16.9%
Cc1cccc(OCCN2CCCC(c3cc(C(N)=O)[nH]n3)C2)c1 (configuration not stated) | -11.9%
NC(=O)c1cc(C2CCCN(CCCOc3ccc(F)cc3)C2)n[nH]1 (configuration not stated) | -16.4%
CCc1noc(CC)c1CC(=O)N1CCCC(N2CCCCC2)C1 (configuration not stated) | -15.3%
CS(=O)(=O)NC1CCN(C(=O)CCn2cccn2)CC1 | -7.74%
Cc1cc(C)c2c(c1)C(NCc1nnc3n1CCC3)CCCO2 (configuration not stated) | -0.117%
Cc1nc(C)c(CCNc2ccc(S(N)(=O)=O)cc2C#N)s1 | -62.2%
Cc1ccccc1Oc1ncccc1CNC1CCC1 | -1.27%
Cc1c(Cl)c(C(=O)N2CC(c3cccnc3)C2)nn1C | -5.23%

Structure (SMILES) | cytotoxicity at 10 µM
Cc1ccc(C)c(C(NC2CCCC2)c2cccnc2)c1 (configuration not stated) | 23.5%
COC(=O)[C@@H]1Cc2ncn(C)c2CN1S(=O)(=O)c1cccs1 | -6.25%
Cc1ccc(-c2nnc(CN3CC[C@H](CO)[C@@H](O)C3)o2)n1C | -4.39%
Cc1nc(C)n(CC2CCCCN2CCCS(C)(=O)=O)n1 (configuration not stated) | 5.02%
Cc1cc(C)n(C2CCN(C(=O)CN3C(=O)CSc4ccccc43)C2)n1 (configuration not stated) | -15.3%
Cc1ccc2nc(C)cc(C(=O)NCc3csc(N(C)C)n3)c2c1 | 1.21%
C[C@@H]1CN(Cc2ccco2)CCN1C(=O)Cc1ccccc1F | 4.94%
CCNc1cc2c(nn1)CCN(C(=O)c1cc(C)no1)C2 | -14.5%
Cc1cc(C(=O)NC(C)c2nnn[nH]2)c2cccc(C)c2n1 (configuration not stated) | -16.4%
COC(=O)c1cc2n(n1)CCCN(C(=O)Cc1c[nH]c3ccccc13)C2 | 2.61%
CCOC(=O)CNC(=O)c1scnc1C | 5.35%
CCCc1nc(C(C)(C)NC(=O)c2ccnn2C)no1 | -10.5%
COCCNC(=O)C1CN(C(N)=O)Cc2ccnn2C1 (configuration not stated) | 0.0039%
Cc1cnn(CC2CCCN2Cc2ncc(-c3ccccc3)o2)c1 (configuration not stated) | -8.4%
O=C(NCCn1cccn1)Nc1cc(C(=O)N2CCOCC2)ccc1Cl | -46.6%
CC(C)c1nsc(N2CCn3c(nnc3C(F)(F)F)C2)n1 | 5.83%
CCCC(=O)N1CCC(C(=O)NCCN2CCC(C)CC2)CC1 | -2.6%
CCc1nc(CN(C)C2CCN(CCCOc3ccccc3)C2)no1 (configuration not stated) | 0.141%
CC(=O)N1CCCC2(CCN(C(=O)c3ccc(Cl)c(C(F)(F)F)c3)C2)C1 (configuration not stated) | -74.4%
CC(C)c1n[nH]c(C2CN(Cc3ccno3)CCO2)n1 (configuration not stated) | 5.49%
COC(=O)CCNC(=O)c1ccc(OCc2ccccc2)nc1 | 4.93%
Cc1cc(C(C)(O)CNC(=O)CCn2ccnc2C(C)C)c(C)o1 (configuration not stated) | 4.27%
Cc1nc(C2CCNC2)nc2c1CCC(=O)N2C (configuration not stated) | 3.77%

Structure (SMILES) | cytotoxicity at 10 µM
CS(=O)(=O)N1C[C@H]2CNC[C@@]2(C(=O)NCCCc2ccccc2)C1 | 0.334%
CCCS(=O)(=O)CCSc1cccc(C#N)c1 | -3.85%
CC(=O)N[C@@H]1CN(Cc2ccccc2-n2cccn2)C[C@H]1C(C)C | 8.67%
CC(Nc1ccc(CC(=O)N(C)C)cc1)C(=O)N(C)CCC#N (configuration not stated) | 1.42%
N#Cc1ccc(C(=O)N2CC[C@H]3[C@@H]2CCC(=O)N3c2cccnc2)cc1 | 1.77%
Cc1ccc(S(=O)(=O)NCC2CNCCOC2)cc1Cl (configuration not stated) | 0.858%
Cc1cnn(CCCNC(=O)C2CCCCN2Cc2ccncc2)c1 (configuration not stated) | -7.85%
Cc1cnn(CCC(=O)N2C[C@@H]3CC[C@H]2CN(CC(=O)N(C)C)C3)c1 | -10%
Cc1cc(CN(C)C(=O)NC(C)Cc2ccco2)no1 (configuration not stated) | 6.62%
COc1ccc(CNC(=O)NCCc2nc(C)c(C)s2)cn1 | -0.0813%
Cc1ccc(C(=O)N2Cc3c(CN4CCCCC4)nn(C)c3C2)cc1F | -4.15%
CC(Cn1cncn1)NC(=O)NCC(C)(C)c1ccc(F)cc1 (configuration not stated) | 13.6%
CN(CCc1ccccc1)Cc1c(C2CCOCC2)[nH]c2ncccc12 | 4.21%
CN1CCC(NC(=O)CC2CN(Cc3ccccc3)CCO2)CC1 (configuration not stated) | -22.2%
CC(C)c1noc(C[S+]([O-])CC(=O)Nc2cc(F)ccc2F)n1 (configuration not stated) | 8.15%
Cc1ncccc1OC1(C(=O)NCCNc2ccccc2)CCNCC1 | -12.4%
CN1CC[C@]2(CN(C(=O)c3ccc[nH]3)C[C@H]2c2ccccc2)C1=O | 11.6%
C[C@]1(O)CN(Cc2ncccc2F)CC[C@@H]1Oc1ccccc1 | -21%
Cc1cnn(CCNCc2ccc(OCc3noc(C)n3)cc2)c1 | 1.33%
Cc1ccc(C(=O)NS(=O)(=O)c2cc(Cl)ccc2Cl)c(=O)[nH]1 | -5.72%
CC(C)n1c(=O)[nH]c2cn(-c3ccc(Br)cc3)c(=O)n21 | 0.843%
Cc1nc(CN(C)C2CCN(Cc3cccc4cccnc34)C2)no1 (configuration not stated) | -11.5%
CC(C)NC(=O)N1CCC2(COCc3cnc(-c4ccccc4)nc32)C1 (configuration not stated) | -0.311%

Structure (SMILES) | cytotoxicity at 10 µM
Cc1nn(C)c(Cl)c1C1CCCN1C(=O)c1csnn1 (configuration not stated) | -0.121%
CC(=O)NCCNC(=O)NCCCc1cccc(F)c1 | 10.5%
CCn1c(C)cc(C(=O)N2C[C@@H](C(=O)O)[C@H](c3ccccc3C)C2)c1C | -7.71%
Cc1cc(N(C)CC2COc3ccccc3O2)nc(N)n1 (configuration not stated) | 17.6%
COCCOc1ccnc(-c2noc([C@@H]3CCCN3CC(C)(C)C)n2)c1 | -12.7%
COCCN(C(=O)c1ccoc1C)c1ccc(C#N)cc1 | -4.9%
CC(C)c1ccc(OCC(=O)NS(=O)(=O)c2cccnc2)cc1 | -5.19%
Cc1cc(C(F)(F)F)nc(N2CCN(Cc3nccn3C)CC2)n1 | -4.28%
CCc1nc(C2CCCN2C(=O)CCc2cccs2)no1 (configuration not stated) | -3.19%
CN(Cc1cnn(-c2ccccc2)n1)C1CCCN(c2cccnn2)C1 (configuration not stated) | -9.83%
CC(=O)N1CCCC(c2nnc3n2CCN(C(=O)C2CCCCC2)C3)C1 (configuration not stated) | 0.685%
Cc1cnn(CC2CN(Cc3nc(-c4ccoc4)no3)CCO2)c1 (configuration not stated) | -9.63%
O=C(CN1C(=O)CCC1=O)NCc1cc(C2CC2)n(C2CCCC2)n1 | 1.74%
Cc1ccc(N(C)Cc2nnnn2C2CC2)c(C)c1 | 8.81%
O=C(NCCCn1cccn1)C1(c2cccc(Cl)c2)CC1 | 17.9%
COC1(CNC(=O)c2ccc(F)c(F)c2)CCSC1 (configuration not stated) | -2.11%
COc1cc(Nc2c(C#N)c(=O)n(C)c(=O)n2C)cc(OC)c1 | -3.65%
Cc1cccc(CN2CCCC(O)(CNCc3ncccc3C)C2=O)c1 (configuration not stated) | -7.4%
Nc1cc(-c2c[nH]nc2C2CCN(C(=O)C3CCCC3)C2)ccn1 (configuration not stated) | 7.49%
Cc1noc(CN(Cc2cccs2)C2CCS(=O)(=O)C2)n1 (configuration not stated) | -3.21%
CC(C(=O)N1CCc2ccccc2C1)N(C)Cc1cscn1 (configuration not stated) | -1.6%
N#CCSCCCN1CCCN(C(=O)c2ccccc2)CC1 | -3.74%
Cc1cccc(Sc2nccn(C)c2=O)c1 | 3.52%

Structure (SMILES) | cytotoxicity at 10 µM
CN(Cc1ccco1)C[C@H]1OC[C@@H]2CCN(Cc3ccsc3)C[C@@H]21 | -3.2%
Fc1ccc(N2CCOC3(COCCN(c4ncccn4)C3)C2)cc1 (configuration not stated) | -95.4%
Cc1[nH]ncc1CCCNC(=O)Nc1ccccc1 | -2.2%
COc1cccc2c1ccn2CCNC(=O)C(C)C | 5.66%
CN1CCN(C2CCN(CCOc3ccc(F)cc3)CC2)C1=O | -7.8%
CC(C)OCCC(=O)NCC(c1c(F)cccc1F)N(C)C (configuration not stated) | -1.19%
CCc1nc2n(n1)CC(NCc1cnn(-c3ccccc3)n1)CC2 (configuration not stated) | -3.01%
COCCOC1CCN(C(C(=O)O)c2ccc3c(c2)OCO3)CC1 (configuration not stated) | 9.07%
Cc1cc(C)n(C2CCCN(C(=O)CN(C)C3CC3)C2)n1 (configuration not stated) | -1.91%
CCc1noc(C)c1C(=O)NCCCC(CC)(CC)C1OCCO1 | -10.1%
Cc1nnc(-c2ccc(C(=O)Nc3ccnc(N(C)C)n3)cc2)o1 | -1.01%
CC1CN(Cc2cnn(C)c2)CCN1c1ccc2nncn2n1 (configuration not stated) | 2.69%
CN(Cc1cccs1)C(=O)CN1CCCC1Cn1cncn1 (configuration not stated) | -15.6%
CCn1c(C)nnc1SCCNC(=O)c1cnc(N(C)C)nc1C | 6.9%
Cc1csc(NC(=O)c2cnc(C3CCCN(C)C3)cn2)n1 (configuration not stated) | -21.3%
O=C(CN1CCc2c(ncn2C2CC2)C1)NC1CCOCC1 | -13.4%
Cc1nc(CN2CCCC(N(C)Cc3nnc(C4CC4)o3)C2)no1 (configuration not stated) | -24.2%
N#Cc1cccc(OCC(=O)N(Cc2ccsc2)C2CC2)c1 | -50.2%
COc1cccc(CNC(=O)C(C)N2CC(n3nc(C)cc3C)C2)c1 (configuration not stated) | 0.868%
O=C(COCc1ccccc1)N1CCCC(OCc2cccnc2)C1 (configuration not stated) | -2.65%
